This note sets out measurements from PubChem BioAssay AID602174 (The Scripps Research Institute Molecular Screening Center, 2012).

The test system of this assay is MCF7 proliferation, sulforhodamine B absorbance. Nature of the assay: growth effect on ER-positive breast cancer cells – cell-based, absorbance, MCF7, counter-screen for AHR activator project, late-stage follow-up (AID 602174). The note with it: at 10 µM. An outline of the steps:
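test system = MCF7 cells | repeats = at least three replicate wells per condition | times = 8–10 day exposure at 37 °C after 24 h attachment | compound dosing = single 10 µM test compound dose, renewed with medium every 48 h | signal = Sulforhodamine B stain, TCA-fixed cells, A490 minus 650 nm background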
For orientation: A counterscreen serves to expose hits that act by an unwanted route or on another target.
With `CCOC(=O)Cc1cc(-c2ccc(O)cc2)nc2ccc3ccccc3c12`, the proliferation change is -84.8%. The value for `Cc1csc(SCC(=O)Nc2ccc(Cl)cn2)n1` was -63.2%; that for `COc1ccc(NC(=O)c2cccc3c(Br)cccc23)cc1` was -59.5%; that for `Cc1nnc(N2C(=O)c3cccc4c([N+](=O)[O-])ccc(c34)C2=O)s1` was -79%.

Consider `Cc1nc(N)nc(Nc2ccc(Cl)cc2)c1Br`, for which the proliferation change was -86.8%. The figure for `Cn1c(C(=O)N2CCC(C(N)=O)CC2)cc2cc(Cl)ccc21` is -49.2%; for `Cc1c(-c2ccn[nH]2)cc(NC(=O)c2ccc(Cl)cc2)c(=O)n1N` it is -73%. The value for `CCOc1ccc(-c2cc(C)n3nc(C(N)=O)cc3n2)cc1` was -20.5%; that for `COc1ccccc1NC(=O)c1ccc(C(=O)Nc2ccccc2OC)nc1` was -90.8%; that for `Cc1ccc(-c2cc(-c3cccs3)[nH]n2)c(O)c1` was -98.1%.
